# In the library only some 3.3% were active in any assay of this set; here they are far more common.
# NRP1-CendR mod: alters CendR peptide binding to human NRP-1 | O14786 | FAM-RPARPAR peptide binding to NRP-1, fluorescence polarization | inhibition, % at 25 µM | 360,000 compounds, 0.85% hits | AID 602438;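 active means inhibition or corrected inhibition above about 18%, plus a signal ratio from 0.5 to 1.5, limit read from the data, passing the limit was not always enough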
# ATG4B inhibitor: inhibitors of human ATG4B cysteine protease | Q9Y4P1 | ATG4B cleavage of LC3-PLA2, NBD-HPC fluorescence, 1 h | inhibition, % at 8.33 µM | 340,000 compounds, 0.51% hits | AID 504462; in the data active means inhibition above about 40%
# Granule exo inh: lytic granule exocytosis inhibition | 360,000 compounds, 0.66% hits | inhibition, % at 10 µM | TALL-104 LAMP-1 surface exposure, flow cytometry; cells stimulated with thapsigargin and PMA;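 active means inhibition above about 55%, limit read from the data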
# Arr AP2 block: human beta-arrestin and AP2 interaction inhibition; 340,000 compounds, 0.31% hits; inhibition, % at 10 µM; FITC-arrestin peptide / GST-AP2 beads, flow cytometry; AP2 beta2 appendage carries R879A mutation;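 active means inhibition above a set limit, near 3 SD of compounds lacking own fluorescence, cut at about 54% in these data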;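 further: plate controls were DMSO wells for no effect and 5 µM unlabelled arrestin peptide for full effect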
#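 Test system: GST-tagged AP2 beta2-adaptin appendage (R879A) on 4 µm glutathione beads; also added: fluorescein-tagged arrestin peptide at 50 nM final; timing: 12 min plus 1 h, RT; signal: flow cytometry, FL1 (488/535 nm); read-out: percent drop in bead-associated FITC signal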
# ABCB6 inh MLPCN: blocks the human ABCB6 transporter. fluorescence ratio to DMSO, % at 10 µM. AID 602162. Q9NP58. 360,000 compounds, 0.19% hits. K562-ABCB6 porphyrin accumulation, flow cytometry, 1 h; active compounds read low;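 active means fluorescence ratio to DMSO below 75%, the collection mean minus 3 SD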;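 further: signal is porphyrin accumulated inside mitochondria; 100% equals median channel fluorescence of DMSO control wells; lower ratio means ABCB6 inhibition with less porphyrin fluorescence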
# Target sequence (Q9NP58 whole entry, looked up): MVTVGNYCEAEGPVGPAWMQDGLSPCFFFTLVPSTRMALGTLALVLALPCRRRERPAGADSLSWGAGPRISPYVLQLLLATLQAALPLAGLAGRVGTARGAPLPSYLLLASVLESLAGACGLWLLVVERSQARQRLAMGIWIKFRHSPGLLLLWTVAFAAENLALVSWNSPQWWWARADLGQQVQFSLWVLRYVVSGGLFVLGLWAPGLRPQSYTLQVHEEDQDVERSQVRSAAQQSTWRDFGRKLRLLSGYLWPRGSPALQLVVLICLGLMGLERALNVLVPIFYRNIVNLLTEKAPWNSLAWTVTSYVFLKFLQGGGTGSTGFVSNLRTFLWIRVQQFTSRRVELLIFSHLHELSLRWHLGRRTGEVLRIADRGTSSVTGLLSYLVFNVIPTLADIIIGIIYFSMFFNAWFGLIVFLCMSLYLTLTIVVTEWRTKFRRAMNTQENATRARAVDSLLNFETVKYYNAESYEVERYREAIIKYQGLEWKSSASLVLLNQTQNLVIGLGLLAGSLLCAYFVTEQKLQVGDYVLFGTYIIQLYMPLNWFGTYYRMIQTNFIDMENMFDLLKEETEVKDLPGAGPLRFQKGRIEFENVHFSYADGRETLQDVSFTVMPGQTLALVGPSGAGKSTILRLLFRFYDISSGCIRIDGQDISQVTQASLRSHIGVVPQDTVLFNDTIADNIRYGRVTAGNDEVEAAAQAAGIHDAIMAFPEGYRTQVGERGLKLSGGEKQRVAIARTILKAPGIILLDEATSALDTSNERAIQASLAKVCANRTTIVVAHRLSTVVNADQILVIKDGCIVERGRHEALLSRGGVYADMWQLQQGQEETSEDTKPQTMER
# Myeloid diff 2: myeloid differentiation induction; calls only at 10 µM; ER-HoxA9 myeloid progenitors, lysozyme-GFP differentiation, flow cytometry; AID 624256; 360,000 compounds, 1% hits;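 active means normalized GFP-positive differentiation at or above the plate's own cutoff, the solvent-only control mean plus 3 SD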;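 further: cells exposed to compound for four days before flow analysis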
# ABCB6 blocker 1: blocks the human ABCB6 transporter. K562-ABCB6 porphyrin accumulation, flow cytometry, 1 h; active compounds read low. shares compounds with ABCB6 inh MLPCN. AID 602430. 700 tested, under 10 active. ratio response (% of DMSO), % at 10 µM;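 active means repeat-averaged ratio response below 75% of DMSO, the collection mean minus 3 SD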;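 further: median porphyrin fluorescence at 575 nm with 488 nm excitation from mitochondria; lower ratio means less porphyrin signal so ABCB6 inhibition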
# Starred values were filed as active, the others as inactive; i = inactive; ? = inconclusive; · = not tested or not shown.
SMILES,NRP1-CendR mod,ATG4B inhibitor,Granule exo inh,Arr AP2 block,ABCB6 inh MLPCN,Myeloid diff 2,ABCB6 blocker 1
CCN1CCN(S(=O)(=O)c2ccc(OC)c(Br)c2)CC1,1,4,1,4,74*,i,100
CN(C)S(=O)(=O)c1ccc(N2CCCC2)c(C(=O)N2CCN(S(=O)(=O)c3ccc(F)c(F)c3)CC2)c1,15,-19,1,12,98,i,·
O=C(c1cccs1)N1CCC(c2nc3c(nnn3Cc3c(Cl)cccc3Cl)c(=O)[nH]2)CC1,6,-9,30,-3,96,i,100
CN(C)S(=O)(=O)c1ccc(C(=O)NCCC(=O)N2CCCC2)cc1,5,-1,-13,-5,70*,i,101
C(=N\Nc1nc2ccccc2[nH]1)/c1ccc2c(c1)OCO2,-4,-4,-2,-45,96,i,·
C/C(N)=C(/C#N)C(=O)COC(=O)C1CCN(S(=O)(=O)c2cccs2)CC1,1,6,-1,-19,104,i,101
Cc1ccc(S(=O)(=O)N(C)C[C@H]2OCc3cn(nn3)CCCC(=O)N([C@H](C)CO)C[C@@H]2C)cc1,-12,·,-6,·,99,i,·
Cc1ccc(S(=O)(=O)N2CCCCC2)cc1C(=O)OC(C)C(=O)NCC1CCCCC1 (centres undefined),-1,0,1,30,95,i,·
CC1(C(=O)Nc2cccnc2)Cc2c(-c3ccc4c(c3)OCO4)ccnc2O1 (centres undefined),-13,·,3,·,94,i,99
O=C(NCCN1CCCC1)C1CCC(=O)N(CCCN2CCOCC2)C1 (centres undefined),2,0,4,-16,101,i,·
CN(C(=O)CN1CCN(c2cc(-c3cccc4oc5ccccc5c34)ncn2)CC1)c1ccccc1,7,·,-2,·,99,i,·
O=C(OCC(=O)N1CCOCC1)c1ccccc1O,4,-2,1,1,97,i,·
Cc1cc(C)cc(CC(=O)N2CCC2(C)C(=O)NS(=O)(=O)c2ccc(C#N)cc2)c1 (centres undefined),5,·,6,·,93,i,103
CC1(C(=O)NS(=O)(=O)c2ccc(C#N)cc2)CCN1C(=O)C1(c2ccc(Cl)cc2)CC1 (centres undefined),7,·,1,·,101,i,100
O=c1cc(CO)oc(CN2CCN(c3ccccc3)CC2)c1O,16,-12,-1,-3,73*,i,101
CN(C)c1ccc2c(c1)Sc1cc(N(C)C)ccc1N2C(=O)c1ccccc1,-13,12,-26,2,73*,i,94
Nc1ccc(C(=O)OC2CCOC2=O)cc1[N+](=O)[O-] (centres undefined),1,-9,-2,-1,97,i,·
COc1ccc(Cl)cc1NC(=O)COC(=O)CCCC1=NS(=O)(=O)c2ccccc2N1,9,-19,-1,-17,101,i,102
O=C(Nc1ccc(Nc2ccccc2)cc1)Nc1ccccc1Cl,-2,16,2,-14,10*,i,100
O=C(CCCc1c[nH]c2ccccc12)Nc1ncccc1O,-10,5,-1,3,104,i,·
CCc1ccccc1NC(=O)CCCSc1nc2ccccc2s1,11,23,-2,11,72*,i,103
O=C(CN1C(=O)/C(=C/c2ccc(C(F)(F)F)cc2)Sc2ccccc21)NCCCN1CCOCC1,9,-16,6,8,99,i,·
NC(=O)CSc1nnc(Cn2c(=O)sc3ccccc32)n1-c1cccc(Cl)c1,2,-18,5,35,66*,i,99
CCOC(=O)C1=CCN(S(=O)(=O)c2ccc(F)cc2)C1c1ccccc1 (centres undefined),-11,·,0,·,95,i,·
COc1ccccc1C(=O)N/C(=C\c1ccc(Br)cc1)C(=O)N1CCCC1,2,-1,5,3,100,i,·
SMILES,NRP1-CendR mod,ATG4B inhibitor,Granule exo inh,Arr AP2 block,ABCB6 inh MLPCN,Myeloid diff 2,ABCB6 blocker 1
CC1CCCCN1CCCNc1ccc(C(CC(N)=O)NC(=O)Cc2cccc3ccccc23)cc1[N+](=O)[O-] (centres undefined),-5,-9,22,5,97,i,·
CCOC(=O)N1CCC(NC(=O)CCS(=O)(=O)c2ccc3c(c2)CCN3C(C)=O)CC1,3,8,1,20,84,i,·
CC1=C(C(=O)N(C)C)CC(CC(=O)NCCCN(C)C)C(=O)N1Cc1ccc(C(C)(C)C)cc1 (centres undefined),14,·,6,·,101,i,·
O=C(COC(=O)CCCC1=NS(=O)(=O)c2ccccc2N1)Nc1ccc(Br)cc1,0,-4,-5,-10,104,?,97
CCCc1ccc(OCCNC(C)=O)cc1,3,4,-1,-3,68*,i,102
CCC(C)(C)n1nnnc1C(c1cc2cc(C)cc(C)c2[nH]c1=O)N1CCN(Cc2ccc3c(c2)OCO3)CC1 (centres undefined),1,8,0,-3,95,i,·
CCC(C)[C@H]1CN=C(N)N1CCc1cc(C(F)(F)F)cc(C(F)(F)F)c1 (some centres undefined),12,7,-6,·,97,i,·
C#CCOc1ccccc1CNC1CCN(Cc2ccccc2)CC1,-13,7,48,0,57*,i,98
Cc1ccc(Cn2nnc3c(=O)[nH]c(C4CCN(C(=O)c5cccs5)CC4)nc32)cc1,3,-16,-3,-1,100,i,98
COc1ccccc1N1CC(C(=O)Nc2ccc(N3CCOCC3)cc2)CC1=O (centres undefined),0,-1,0,-6,91,i,·
Cc1ccc(C(=O)C[n+]2ccccc2)cc1,-2,2,-6,-14,100,i,·
Cc1ccc(S(=O)(=O)N2CCN(Cc3ccccc3)CC2)cc1,6,-5,1,-14,8.0*,i,92
CC(C)c1ccc(NC(=O)Nc2nnc([C@@H]3C[C@H](O)[C@@H](CO)O3)s2)cc1,-2,·,0,·,79,i,·
NC(c1csc(Nc2cc(NCCCO)ncn2)n1)c1ccccc1Cl (centres undefined),-7,·,-3,·,101,i,·
Cc1nc(N2CCN(c3ccccc3)CC2)nc2c1C(=O)CCC2,-4,2,-2,4,55*,i,99
O=C(Nc1ccccc1Cl)Nc1ccccc1Cl,5,-3,-2,-13,96,i,·
